# Compound activity deposited in PubChem BioAssay by several laboratories.
# SUMO HTRF inh – inhibitors of human SUMOylation (UBC9); HTRF SUMOylation assay, SAE1/SAE2 + UBC9, in vitro; hit rate 0.36% among 290,000; P63279; inhibition, % at 35 µM; in the data active = inhibition above about 50%, passing the limit was not always enough
# Target sequence (P63279 whole entry, looked up): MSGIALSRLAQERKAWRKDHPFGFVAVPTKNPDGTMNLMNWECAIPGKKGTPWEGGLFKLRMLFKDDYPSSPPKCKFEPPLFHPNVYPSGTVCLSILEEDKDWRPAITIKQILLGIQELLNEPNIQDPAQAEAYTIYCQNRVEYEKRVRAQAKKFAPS
# CTSL1 counter – cathepsin L1 inhibition, PFM18AAP counter-screen; hit rate 0.49% among 300,000; inhibition, % at 5.96 µM; AID 1906; recombinant F. hepatica cathepsin L1, Z-Leu-Arg-MCA fluorescence;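 active = inhibition above the mean of all tested compounds plus 3 SD, set per screening campaign, cut at about 17% in these data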;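 note: 0% = plate median of test compound wells and 100% = 1 µM Z-Phe-Ala-diazomethylketone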
# NSD2 inh – NSD2 (human) methyltransferase inhibition | O96028 | NSD2 peptide methylation, AlphaScreen, 120 min | inhibition, % at 12.5 µM | hit rate 0.54% among 310,000 | AID 743445; in the data active = inhibition above about 50%
# TDP2 inh – blocks human TDP2 phosphodiesterase activity; AID 720702; hit rate 0.34% among 370,000; O95551; recombinant TDP2, T5PNP hydrolysis, p-nitrophenol absorbance 415 nm; inhibition, % at 12.8 µM;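 active = inhibition above the mean of all tested compounds plus 3 SD, set per campaign, cut at about 25% in these data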;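 note: 0% = DMSO with enzyme and 100% = buffer with substrate but no TDP2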
# Target sequence (O95551 whole entry, looked up): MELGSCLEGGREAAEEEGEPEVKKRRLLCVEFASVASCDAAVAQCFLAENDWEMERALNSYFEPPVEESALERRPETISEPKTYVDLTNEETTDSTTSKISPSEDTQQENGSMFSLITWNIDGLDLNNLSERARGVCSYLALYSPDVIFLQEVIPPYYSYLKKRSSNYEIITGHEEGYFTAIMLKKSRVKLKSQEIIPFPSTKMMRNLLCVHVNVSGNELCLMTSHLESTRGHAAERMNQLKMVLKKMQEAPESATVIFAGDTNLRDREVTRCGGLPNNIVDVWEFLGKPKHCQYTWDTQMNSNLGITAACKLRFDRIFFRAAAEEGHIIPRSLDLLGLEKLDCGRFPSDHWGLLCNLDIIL
#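 Material: recombinant human TDP2; quantity: TDP2 enzyme at 120 nM final; medium: Tris-HCl pH 7.5 with MgCl2; compound: single concentration, 12.8 µM nominal, with 1% DMSO; incubation: 2 h enzyme incubation at 37 °C; signal: epi absorbance; measure: percent inhibition; benchmarks: high control without enzyme, low control DMSO plus TDP2; repeats: singlicate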
# TDP2 confirm – human TDP2 inhibition, confirmation; shares compounds with TDP2 inh; recombinant human TDP2, absorbance read-out; inhibition, % at 12.8 µM; hit rate 22% among 1,100; in the data active = inhibition above about 25%;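 note: 0% = vehicle with enzyme and 100% = no enzyme buffer only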
# Numbers without * were called inactive; x = no result shown. Most compounds without a hit are left out; they make up all but 1.2% or so of the library.
SMILES,SUMO HTRF inh,CTSL1 counter,NSD2 inh,TDP2 inh,TDP2 confirm
CN(Cc1ccc(F)cc1)C(=O)CN1C(=O)C2(OCCCO2)c2ccccc21,x,x,1,4,x
Cc1cc(-c2ccccc2)nc2oc(C(=O)NN)c(N)c12,27,8,8,30*,6
O=C(CSc1nc2ccccc2n1CC(=O)N1CCOCC1)N1CCCC1,-35,1,-1,-1,x
CCN1CCN(C2=C(NS(=O)(=O)c3ccc(NC(C)=O)cc3)C(=O)c3ccccc3C2=O)CC1,33,15,26,20,x
N#C/C(=C\c1ccncc1)C(=O)Nc1ccc(C(=O)O)cc1,-1,-7,-1,-23,x
COc1ccc(OCc2cc(C(=O)NC(C)Cc3ccccn3)no2)c(Cl)c1 (configuration not stated),-1,-1,-3,-13,x
CC(C)(C)n1nnnc1C(c1cccnc1)N1CCOCC1 (configuration not stated),12,0,-7,27*,-4
CC(C)(C)n1nnnc1C(c1cccc(C(F)(F)F)c1)N1CCOCC1 (configuration not stated),14,0,x,-11,x
COc1ccc(NC(=O)N2CCN(C(=O)Nc3ccc(OC)cc3)CC2)cc1,-4,-6,1,7,x
COc1ccc(/C=C/C(=O)NC2CCN(Cc3ccccc3)CC2)cc1OC,22,3,2,28*,-8
O=C(NCc1ccco1)C(Cc1ccccc1)N1C(=O)c2ccccc2C1=O (configuration not stated),23,-1,-2,2,x
COc1ccccc1NC(=O)Cn1cnc2sc(C(=O)Nc3cc(OC)c(OC)c(OC)c3)c(C)c2c1=O,0,2,-5,-3,x
O=S(=O)(NC1CCSc2ccccc21)c1ccc(Cl)nc1 (configuration not stated),4,-2,0,28*,-1
O=C(O)COc1ccccc1/C=C1\C(=O)Nc2ccc(Br)cc21,10,3,8,29*,14
C[n+]1c(-c2ccccc2)cc2c(=Cc3ccccc3)c3ccccc3n21,x,x,24,36*,47*
CN(C)c1ccc(C=c2c3cc(O)ccc3n3c2cc(-c2ccccc2)[n+]3C)cc1,x,x,43,23,x
c1ccc(Cn2ccc3ccc(-c4ccc5ccn(Cc6cccc(-c7ccsc7)c6)c5c4)cc32)cc1,x,x,x,7,x
Cc1nnc(N2C(=O)C(=O)/C(=C(/O)c3ccc4c(c3)CC(C)O4)C2c2ccccc2F)s1 (configuration not stated),7,0,0,37*,-5
CCc1ccc2c(c1)C(C)=CC(C)(C)N2,8,1,0,0,x
CC(=O)c1ccc(NC(=S)Nc2ccc(N3CCOCC3)cc2)cc1,16,5,5,28*,8
C=CCc1cc(Cl)ccc1OCCOCCNC(C)CC (configuration not stated),10,-4,6,-4,x
O=C(O)C1Nc2c(cccc2C(F)(F)F)C2C=CCC12 (configuration not stated),23,x,x,x,x
CC(C)CCNC(=O)[C@H](Cc1ccccc1)N1Cc2ccccc2C1=O,8,1,-1,34*,5
CN1CCN(S(=O)(=O)c2ccc(NC(=O)c3ccccc3F)cc2)CC1,-2,-3,1,25*,4
Cc1cc(C)c(C(N)=O)c(Nc2cccc3ccccc23)n1,90,-2,0,25*,8
SMILES,SUMO HTRF inh,CTSL1 counter,NSD2 inh,TDP2 inh,TDP2 confirm
CC1CCCN(CCCNC(=O)c2ccc3c(c2)N(Cc2ccccc2F)C(=O)c2ccccc2S3(=O)=O)C1 (configuration not stated),7,-4,7,2,x
CCOC(=O)/C=C/C(=O)Nc1ccc(S(=O)(=O)N2CCc3ccccc32)cc1,14,11,2,-5,x
CC(C)CN(C(=O)CCc1ccccc1Cl)c1c(N)n(Cc2ccccc2)c(=O)[nH]c1=O,x,1,-3,27*,-5
CCOC(=O)C1(CCOC)CCN(C(=O)c2sccc2C)CC1,17,12,-5,26*,-10
O=C(CSc1nnc(-c2cccnc2)s1)Nc1ccc(Cl)c(C(=O)O)c1,x,x,0,x,x
CC(=O)c1ccc(OCc2cc(C(=O)NC(C)Cc3ccccn3)no2)cc1 (configuration not stated),3,1,1,30*,5
O=C1N[C@@H](Cc2cn(S(=O)(=O)c3c(F)c(F)c(F)c(F)c3F)c3ccccc23)C(=O)N[C@H]1Cc1ccccc1,x,2,x,x,x
NC(=S)NN=C1c2cc(Cl)ccc2-c2c1cc(Cl)cc2[N+](=O)[O-],x,x,-4,x,x
CCCC(=Nc1ccccc1)C1=C(O)C(C(=O)OC)C(C)(C)CC1=O (configuration not stated),38,-3,2,-9,x
CCc1ccc(OCCOCCN2CCN(C)CC2)cc1,18,5,-2,32*,20
COC(=O)[C@]12C[C@H](CC(=O)N3CCCCC3)C(=O)N(Cc3ccccc3)C1=C[C@H](C(C)(C)C)O[C@@H]2C,x,x,x,9,x
Cc1sc2ncnc(N(C)Cc3cccs3)c2c1C,7,6,-5,-14,x
O=C(O)/C=C(/c1ccccc1)C(F)(F)F,x,x,1,2,x
Cc1ccc(S(=O)(=O)N/N=C/c2ccccc2F)cc1[N+](=O)[O-],6,-3,5,29*,8
Cc1ccc(S(=O)(=O)CCC(=O)c2cccc([N+](=O)[O-])c2)cc1,12,20*,-1,4,x
O=C(Nc1c(-c2ccccc2)[nH][nH]c1=O)c1ccc2c(c1)OCO2,x,x,x,48*,23
CCCCCCSc1ccc([C@@H]2[C@@H]3C(=O)N(C)C(=O)[C@@H]3[C@]3(C(=O)OC)CCCCN23)cc1,x,x,x,7,x
CCN(CC(=O)Nc1ccc(NC(C)=O)cc1)C(=O)c1ccc(N2CCC(C)CC2)c([N+](=O)[O-])c1,x,x,13,7,x
COC(=O)[C@]12C[C@H](CC(=O)NCc3cccc4ccccc34)C(=O)N(Cc3ccccc3)C1=C[C@H](C(C)C)O[C@@H]2C1CC1,x,x,x,6,x
O=C(Nc1ccc2nc3n(c(=O)c2c1)CCCCC3)c1c(F)ccc([N+](=O)[O-])c1F,5,-2,25,25*,38*
Cc1sc2ncnc(N(C)CCc3ccccn3)c2c1C,5,-4,2,26*,10
CCN(CC)c1cc(Cl)c2nonc2c1N,81,0,8,33*,9
CCOC(=O)N1CCN(C(=O)Nc2ccc(NC(=O)N3CCN(C(=O)OCC)CC3)cc2)CC1,8,1,2,4,x
Cn1cc(S(=O)(=O)N2CCOCC2)cc1C(=O)NCCc1ccccc1,7,-2,x,x,x
Cc1ccc(N2CCN(C(=O)CN3C(=O)c4ccccc4C3=O)CC2)cc1,28,21*,2,-1,x
NC(=S)N=Nc1c(O)cc(O)c2[nH]c(=O)ccc12,x,x,x,52*,44*
Cc1nnc(SCC(=O)NC2CCCC(C)C2C)n1N (configuration not stated),x,x,0,0,x
COc1ccc(S(=O)(=O)N2CCC(C(=O)NCCC(=O)NCc3ccncc3)CC2)cc1,x,-1,4,8,x
CCC(C#Cc1ccccc1)N(C)C(N)=NC(=O)/C=C/c1ccccc1 (configuration not stated),x,x,-3,-9,x
